MrgX1 agonist: activates human MrgX1 receptor signaling; Q96LB2; MrgX1-HEK293 cells, Fluo-4 calcium fluorescence, agonist mode; active compounds read high; B-score at 10 µM; actives 0.44% (n = 310,000); AID 588627;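 active means calcium response B-score plate-corrected fluorescence ratio at least 3 library SD, with starting fluorescence B-score inside 5 SD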
Target sequence (Q96LB2 whole entry, looked up): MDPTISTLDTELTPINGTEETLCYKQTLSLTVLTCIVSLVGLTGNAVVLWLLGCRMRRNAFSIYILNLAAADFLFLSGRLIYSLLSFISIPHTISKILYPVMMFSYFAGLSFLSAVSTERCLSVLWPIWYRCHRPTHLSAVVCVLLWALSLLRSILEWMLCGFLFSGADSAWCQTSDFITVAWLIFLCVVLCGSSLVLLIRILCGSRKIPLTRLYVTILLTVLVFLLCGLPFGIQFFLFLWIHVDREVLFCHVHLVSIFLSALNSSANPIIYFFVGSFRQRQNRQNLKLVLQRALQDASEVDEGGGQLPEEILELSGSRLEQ
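Material: MrgX1-expressing HEK293 cells / Dosing: compound as first of three additions / Incubation: overnight seeding, then 1 h dark dye loading / Signal: Fluo-4 NW calcium fluorescence / Evaluation: B-scored fluorescence response ratio / Benchmarks: positive and negative control wells on each plate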
MrgX1 antag: human MrgX1 receptor antagonism, primary screen; actives 1.3% (n = 310,000); MRGX1-HEK293 calcium flux, Fluo-4, BAM8-22 antagonism; active compounds read low; Q96LB2; B-score at 10 µM;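 active means calcium-response B-score plate-corrected more than 3 library SD below zero, starting fluorescence within 5 deviations, no agonist response on first addition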;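 further: peak minus trough fluorescence over baseline after final BAM8-22 challenge near maximal dose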
MrgX1 allo act: allosterically activates human MrgX1 receptor signaling; AID 588675; MrgX1-HEK293, Fluo-4 calcium flux, FDSS; active compounds read high; actives 0.63% (n = 310,000); B-score at 10 µM; Q96LB2;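 active means plate-corrected calcium response at least 3 library SD above typical, normal starting fluorescence, not activating the receptor alone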;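 further: compound read alongside a low EC10 to EC30 dose of BAM8-22 agonist; peak minus trough fluorescence over baseline measured at the second addition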
RGS4 inh: inhibitors of human RGS4 | P49798 | HEK293 M3R/RGS4 inducible, Fluo-4 calcium flux; active compounds read high; triggered by carbachol at its EC20 | B-score at 10 µM | actives 0.45% (n = 310,000) | AID 463165;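 active means B-score, a plate-corrected calcium signal, over three deviations above library mean, with baseline fluorescence within five deviations of library mean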;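 further: RGS4 expression induced by doxycycline in cells with stable M3 receptor; B-score is computed from the integrated fluorescence ratio over baseline after carbachol; higher B-score means a larger calcium signal and so more RGS4 inhibition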
Target sequence (P49798 whole entry, looked up): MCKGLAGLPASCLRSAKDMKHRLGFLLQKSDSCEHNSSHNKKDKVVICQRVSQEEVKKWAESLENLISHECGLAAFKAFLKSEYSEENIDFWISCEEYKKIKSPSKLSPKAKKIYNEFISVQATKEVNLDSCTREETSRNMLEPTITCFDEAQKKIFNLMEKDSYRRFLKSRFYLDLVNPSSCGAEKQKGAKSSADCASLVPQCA
RGS4 pot: potentiators or activators of RGS4. HEK293 M3R/inducible RGS4, carbachol calcium flux Fluo4; active compounds read low. B-score at 10 µM. actives 0.92% (n = 310,000);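 active means B-score of the integrated calcium signal more than 4 SD below the library mean, with starting fluorescence not abnormally high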;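 further: negative B-score means reduced calcium response which marks RGS4 activation or potentiation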
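test system = HEK293 cells with stable M3R and inducible RGS4 | schedule = recording 10 s baseline at 1 Hz, 100 s post-agonist | technique = Fluo4-AM (2 µM) calcium-flux fluorescence, kinetic read | measure = Agonist-evoked peak-minus-minimum fluorescence over baseline, integrated ratio, B score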
RGS4 block valid: validation of RGS4 inhibitors; shares compounds with RGS4 inh; HEK293 M3R/RGS4, carbachol calcium Fluo-4 fluorescence; carbachol added at its EC20; 0 = buffer wells, 100 = carbachol control; calcium response, % at 10 µM; actives 65% (n = 1,700); AID 492999;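 active means duplicate-averaged calcium response above the buffer-only control mean plus 5 SD of those controls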;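 further: integrated fluorescence ratio F max minus min over baseline F0; higher response in RGS4-induced cells means RGS4 inhibition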
M3R Ca ctr: checks RGS4 inhibitor effects in non-induced HEK293 M3R cells | shares compounds with RGS4 inh | carbachol calcium Fluo-4; submaximal (EC20) carbachol stimulus; buffer wells 0%, carbachol control wells 100% | activity (percent), % at 10 µM | actives 20% (n = 1,900); call rule not given here;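 further: RGS4 induction absent so cells express M3R without RGS4; higher means more calcium signal and flags a non-specific hit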
M3R basal Ca ctr: second counter-screen for RGS4 inhibitors: non-induced cells without carbachol; shares compounds with RGS4 inh; HEK293 M3R/RGS4 non-induced, Fluo-4 calcium, no carbachol; normalised: buffer wells 0%, carbachol wells 100%; calcium response (agonist-mode artifact), % at 10 µM; actives 22% (n = 1,900);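 active means duplicate-averaged calcium rise in uninduced cells above buffer wells' mean plus 5 SD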
Of the large screens only hits and unclear results are named; the others gave an inactive call (follow-up assays come after a bar, where shown). Rows were chosen to be rich in hits. Some 3.5% of all compounds tested hit in one or more screens of this group.

Cc1[nH]nc2c1C(c1ccc(-c3ccccc3C#N)o1)C(C#N)=C(N)O2 (stereo not drawn)	RGS4 inh 9.8 | RGS4 block valid 24% | M3R Ca ctr inactive | M3R basal Ca ctr 8.5%
O=C(c1ccc2[nH]c(=O)c(=O)[nH]c2c1)N1CCc2ccccc21	none
N#Cc1c(N2C(=O)Nc3ccccc3N2O)sc2c1CCCCCC2	RGS4 inh 5.2 | RGS4 block valid 16% | M3R Ca ctr 42% | M3R basal Ca ctr inactive
Cc1ccc(-n2nc3c(=O)n(CC(=O)NCc4ccccc4)nc(C)c3c2C)cc1	none | RGS4 block valid inactive | M3R Ca ctr inactive | M3R basal Ca ctr inactive
Nc1ncc(-n2cncn2)c(-c2ccc(Cl)cc2)n1	none
Cc1cc(C)nc(N/N=C/C2=C(N3CCOCC3)C(=C\c3ccc(Cl)cc3)/CC2)n1	none
CCN(CCO)c1nc(SC)nc2c1sc1nc(-c3ccco3)c3c(c12)CCC3	none | RGS4 block valid inactive | M3R Ca ctr inactive | M3R basal Ca ctr inactive
COCc1c(C#N)c(NCCc2ccc(F)cc2)nc(C)c1[N+](=O)[O-]	none
Cc1ccc(C(=O)NC(C#N)=C(Cl)Cl)cc1	RGS4 inh 9.82 (no result: MrgX1 agonist, MrgX1 antag, MrgX1 allo act) | RGS4 block valid 21.0% | M3R Ca ctr inactive | M3R basal Ca ctr inactive
COc1ccc(C(=O)C2C(c3ccc(-c4ccccc4[N+](=O)[O-])o3)NC(=O)NC2(O)C(F)(F)F)cc1 (stereo not drawn)	none | RGS4 block valid inactive | M3R Ca ctr inactive | M3R basal Ca ctr inactive
CCc1ccc2nc(N3C(=O)C(O)=C(C(=O)c4ccco4)C3c3cccs3)sc2c1 (stereo not drawn)	none
CN(CC1CCOCC1)C(=O)CC1C(=O)NCCN1CC1CCCCC1 (stereo not drawn)	none
O=c1oc2ccccc2c(O)c1/C=C1\C=Nc2ccccc21	RGS4 inh 22 | RGS4 block valid 66% | M3R Ca ctr inactive | M3R basal Ca ctr 48%
CCc1nc(N2CCN(C(=O)c3ccco3)CC2)c2c3c(sc2n1)CCCC3	none
Oc1ccc(Nc2nc(-c3ccc4ccccc4c3)cs2)cc1	RGS4 inh 41 | RGS4 block valid 84% | M3R Ca ctr 88% | M3R basal Ca ctr inactive
CN(CC(=O)Nc1ccccc1Br)CC(=O)Nc1ccccc1C(F)(F)F	none
COC(=O)c1sc(N2C(=O)C(=O)/C(=C(/O)c3ccccc3)C2c2ccco2)nc1C (stereo not drawn)	none | RGS4 block valid inactive | M3R Ca ctr inactive | M3R basal Ca ctr inactive
O=C(CNC(=O)c1ccc(F)cc1)c1ccc(Cl)cc1	none
CC(=O)Nc1ccc(NC(=O)CC2Nc3cccc4cccc(c34)NC2=O)cc1 (stereo not drawn)	none | RGS4 block valid inactive | M3R Ca ctr inactive | M3R basal Ca ctr inactive
CCC(C)c1nc2ccsc2c(N2CCOC2=O)c1-c1ccccc1 (stereo not drawn)	none
COc1ccc(NC(=O)/C(Cl)=C(/Cl)S(=O)Cc2ccccc2)cn1 (stereo not drawn)	RGS4 inh 27 | RGS4 block valid 46% | M3R Ca ctr inactive | M3R basal Ca ctr inactive
CCOCCCn1c(=O)c2ccccc2n2c(=S)[nH]nc12	none
Cc1ccc(C)c(N2CC(O)(c3cccs3)[N+]3=C2CCCC3)c1 (stereo not drawn)	none
COc1ccc(NS(=O)(=O)c2ccc(Cl)c(N)c2)cc1Br	RGS4 inh 8.6 | RGS4 block valid 15% | M3R Ca ctr 32% | M3R basal Ca ctr inactive
c1coc(C2=Nc3cccc4cccc(c34)N2)c1	RGS4 inh 13 | RGS4 block valid 30% | M3R Ca ctr inactive | M3R basal Ca ctr inactive
O=C(Nc1cccc(N2C(=O)C=CC2=O)c1)c1cccs1	MrgX1 agonist 35, RGS4 inh 21.2 | RGS4 block valid 33.0% | M3R Ca ctr inactive | M3R basal Ca ctr 47.5%
OCC[C@H]1C[C@H](O)[C@@H](O)[C@]2(OCCc3ccccc32)O1	none (no result: RGS4 inh, RGS4 pot)
CCOc1cc(/C=C\[N+](=O)[O-])ccc1OCC(=O)N1CCOCC1	RGS4 inh 28 | RGS4 block valid 43% | M3R Ca ctr 32% | M3R basal Ca ctr 12%
CN1C(=O)S/C(=C/c2cccnc2)C1=O	none
OC1CCN(c2c3c(nc4cc(-c5cccc(F)c5)nn24)CCCC3)CC1	none
COc1ccc(NC(=O)C(=O)NCC(=O)Nc2cc(OC)ccc2OC)cc1	none
COc1ccc(/C=N\NC(=O)c2ccccc2)cc1COc1ccccc1	none
C/C(=N\NC(=O)c1ccc(Cn2cc(Br)cn2)o1)c1cccc(NC(=O)C(C)C)c1	none
CC(CCN1C(N(C)C)=NC[C@@H]1C)c1ccccc1 (stereo partly drawn)	none (no result: RGS4 inh, RGS4 pot)
O=C1N/C(=C/c2cccs2)C(=O)N1Cc1ccccc1F	none
CCC(C)(C)NC(=O)CN(C(=O)CCC(=O)Nc1nccs1)c1ccc2c(c1)OCCO2	none
CNC(=O)C(=O)NCC1CCCN1S(=O)(=O)c1cccs1 (stereo not drawn)	none
O=C1CCCC(O)=C1C(C#Cc1ccccc1)C1=C(O)CCCC1=O	MrgX1 agonist 27, RGS4 inh 6.7 | RGS4 block valid 50% | M3R Ca ctr inactive | M3R basal Ca ctr 11%
CCOc1ccc2nc(Cl)c(/C=C/C(=O)c3ccco3)cc2c1	RGS4 inh 9.5 | RGS4 block valid inactive | M3R Ca ctr 40% | M3R basal Ca ctr inactive
O=C(N/N=C/C(Br)=C/c1ccccc1)c1n[nH]c2c1CCC2	RGS4 inh 5.1 | RGS4 block valid 18% | M3R Ca ctr inactive | M3R basal Ca ctr inactive
O=C(/C=C/c1ccccn1)c1cc(Cl)cc(Cl)c1O	RGS4 inh 15 | RGS4 block valid 26% | M3R Ca ctr 64% | M3R basal Ca ctr inactive
N#CC1=C2N=C(N)c3ccccc3N2C2=C(C(=O)CCC2)C1c1ccc(F)cc1 (stereo not drawn)	none | M3R Ca ctr inactive | M3R basal Ca ctr inactive
Cc1ccc(N2C(=O)[C@@H]3C(C(=O)C(c4ccccc4)c4ccccc4)=NN[C@@H]3C2=O)cc1	RGS4 inh 7.2 | RGS4 block valid 29% | M3R Ca ctr 102% | M3R basal Ca ctr inactive
Cn1cnc2c1c(=O)n(Cc1ccc(Cl)cc1Cl)c(=O)n2C	none
Cc1c(C(=O)N2CCN(c3ccccc3)CC2)sc2ncnc(N3CCC(C)CC3)c12	none
CC(C)Sc1cc(N2CCOCC2)nc(-c2ccc(Cl)cc2)n1	RGS4 inh 5.2 | RGS4 block valid 12% | M3R Ca ctr 28% | M3R basal Ca ctr inactive

Compound activity deposited in PubChem BioAssay by Johns Hopkins Ion Channel Center.
